The record followed here is paper PMC5182512 (Phytochemistry, 2014).

The test concerns the target CrSMT (Chlamydomonas reinhardtii, UniProt A8IJ34). Put plainly: [methyl-3H3]SAM radiometric assay, initial velocity, Lineweaver-Burk. The test is classed as biochemical. The conditions noted are these: E. coli lysate; 100 μM SAM (saturating), phosphate buffer pH 7.5. Summed up:
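Recombinant 384-aa CrSMT expressed in E. coli BL21(DE3), IPTG-induced (0.4 mM, 2 h, 30 °C), French-press lysate in 20 mM phosphate, 5% glycerol, pH 7.5. Lysate (1–2 mg total protein) incubated 45 min with sterol acceptor 5–150 μM plus [methyl-3H3]SAM (0.6 μCi). Methanolic KOH saponification, hexane extraction of non-saponifiable lipids. Sterol-free background 500–1000 dpm. Lineweaver–Burk analysis.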

As a reminder, the Km is the substrate concentration at which the rate is half of its maximum. As for `CC(C)=CCC[C@@H](C)[C@H]1CC[C@@]2(C)C3=C(CC[C@]12C)[C@@]1(C)CC[C@H](O)C(C)(C)[C@@H]1CC3` [compound 1, Lanosterol], the Km is 24 µM.

For `CC(C)=CCC[C@@H](C)[C@H]1CC[C@H]2C3=C(CC[C@]12C)[C@@]1(C)CC[C@H](O)C[C@@H]1CC3` [compound 9, Zymosterol], the Km was found to be 22 µM.
